Measurements reported in ChEMBL document CHEMBL1221237, “Synthesis of N-aryl-3-(indol-3-yl)propanamides and their immunosuppressive activities” (Bioorg Med Chem Lett, 2010).
Activity calls are given as the source filed them. The rule behind the calls is not given here.

Columns and labels:
[1] = (§1) Immunosuppressive activity in C57BL/6 mouse splenocytes assessed as inhibition of concanavalin A-induced cell proliferation at 90 uM after 72 hrs by MTT assay; assay type: functional; details: C57BL/6, Splenocyte
Summary of the method: (§2)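 Splenocytes pooled from two spleens of 8-week-old female C57BL/6 mice, red cells lysed with 20 mM Tris-HCl/140 mM NH4Cl, seeded 1.5×10^5/well. Stimulated with 1 μg/mL ConA, compounds diluted from DMSO into RPMI with 10% FCS and 50 μM mercaptoethanol. 72 h at 37 °C, 5% CO2. MTT 4 h, OD 570 nm, sextuplicate. Inhibition = (control OD − treated OD)/control OD × 100.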

[2] = (§3) Immunosuppressive activity in C57BL/6 mouse splenocytes assessed as inhibition of concanavalin A-induced cell proliferation at 30 uM after 72 hrs by MTT assay; assay type: functional; details: C57BL/6, Splenocyte; summary of the method: as §2
[3] = system: Splenocyte; assay: as §3; assay type: functional; summary of the method: as §2
[4] = system: Splenocyte; assay: as §1; assay type: functional; summary of the method: as §2
[5] = (§4) Immunosuppressive activity in C57BL/6 mouse splenocytes assessed as inhibition of cell proliferation after 72 hrs by MTT assay; assay type: functional, cell-based; details: C57BL/6, Splenocyte; summary of the method: as §2
[6] = system: Splenocyte; assay: as §4; assay type: functional, cell-based; summary of the method: as §2
[7] = molecular target: T1, Tyrosine-protein kinase JAK3 (Homo sapiens, UniProt P52333); assay: Inhibition of recombinant JAK3 after 1 hr
T1 sequence (P52333 whole entry): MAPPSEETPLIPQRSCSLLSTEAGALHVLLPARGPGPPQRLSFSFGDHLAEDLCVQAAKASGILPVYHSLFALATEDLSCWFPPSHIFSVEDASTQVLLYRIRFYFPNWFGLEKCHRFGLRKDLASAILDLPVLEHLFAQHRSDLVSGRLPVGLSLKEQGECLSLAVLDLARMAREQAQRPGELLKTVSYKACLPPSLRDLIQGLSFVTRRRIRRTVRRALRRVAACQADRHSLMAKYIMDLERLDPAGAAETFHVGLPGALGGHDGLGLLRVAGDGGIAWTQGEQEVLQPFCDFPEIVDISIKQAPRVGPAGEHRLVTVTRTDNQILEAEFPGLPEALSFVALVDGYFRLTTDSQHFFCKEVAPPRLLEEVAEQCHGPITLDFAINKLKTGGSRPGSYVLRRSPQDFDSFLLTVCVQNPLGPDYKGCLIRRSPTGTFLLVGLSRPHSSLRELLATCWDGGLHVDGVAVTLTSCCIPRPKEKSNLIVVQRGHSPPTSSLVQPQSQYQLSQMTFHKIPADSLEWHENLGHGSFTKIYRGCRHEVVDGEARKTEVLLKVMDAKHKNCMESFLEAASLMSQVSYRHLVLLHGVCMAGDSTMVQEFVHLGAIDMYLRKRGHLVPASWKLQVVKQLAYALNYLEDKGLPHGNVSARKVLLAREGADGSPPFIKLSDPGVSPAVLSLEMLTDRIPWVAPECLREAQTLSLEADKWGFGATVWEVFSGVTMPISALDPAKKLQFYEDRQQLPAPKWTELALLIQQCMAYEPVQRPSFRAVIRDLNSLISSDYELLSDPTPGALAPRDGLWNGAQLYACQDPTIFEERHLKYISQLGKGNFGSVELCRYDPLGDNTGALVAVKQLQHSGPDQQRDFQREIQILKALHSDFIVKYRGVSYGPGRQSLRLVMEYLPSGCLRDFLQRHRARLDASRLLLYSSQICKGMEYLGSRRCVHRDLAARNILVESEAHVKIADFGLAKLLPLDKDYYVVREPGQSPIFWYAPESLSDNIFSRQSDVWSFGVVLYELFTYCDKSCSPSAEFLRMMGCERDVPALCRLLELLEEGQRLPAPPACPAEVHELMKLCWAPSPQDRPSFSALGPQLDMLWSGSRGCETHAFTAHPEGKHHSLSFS
Summary of the method: (§5)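 Recombinant kinase with substrate and 10 μM ATP, 1 h incubation. Compound at 10 final concentrations, 3.16 nM-100 μM. Activity read by AlphaScreen Protein-A detection after bead-mix stop; IC50 derived.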

[8] = molecular target: Tyrosine-protein kinase JAK2 (Homo sapiens, UniProt O60674); assay: Inhibition of recombinant JAK2 after 1 hr; summary of the method: as §5
Sequence of Tyrosine-protein kinase JAK2 (O60674 whole entry): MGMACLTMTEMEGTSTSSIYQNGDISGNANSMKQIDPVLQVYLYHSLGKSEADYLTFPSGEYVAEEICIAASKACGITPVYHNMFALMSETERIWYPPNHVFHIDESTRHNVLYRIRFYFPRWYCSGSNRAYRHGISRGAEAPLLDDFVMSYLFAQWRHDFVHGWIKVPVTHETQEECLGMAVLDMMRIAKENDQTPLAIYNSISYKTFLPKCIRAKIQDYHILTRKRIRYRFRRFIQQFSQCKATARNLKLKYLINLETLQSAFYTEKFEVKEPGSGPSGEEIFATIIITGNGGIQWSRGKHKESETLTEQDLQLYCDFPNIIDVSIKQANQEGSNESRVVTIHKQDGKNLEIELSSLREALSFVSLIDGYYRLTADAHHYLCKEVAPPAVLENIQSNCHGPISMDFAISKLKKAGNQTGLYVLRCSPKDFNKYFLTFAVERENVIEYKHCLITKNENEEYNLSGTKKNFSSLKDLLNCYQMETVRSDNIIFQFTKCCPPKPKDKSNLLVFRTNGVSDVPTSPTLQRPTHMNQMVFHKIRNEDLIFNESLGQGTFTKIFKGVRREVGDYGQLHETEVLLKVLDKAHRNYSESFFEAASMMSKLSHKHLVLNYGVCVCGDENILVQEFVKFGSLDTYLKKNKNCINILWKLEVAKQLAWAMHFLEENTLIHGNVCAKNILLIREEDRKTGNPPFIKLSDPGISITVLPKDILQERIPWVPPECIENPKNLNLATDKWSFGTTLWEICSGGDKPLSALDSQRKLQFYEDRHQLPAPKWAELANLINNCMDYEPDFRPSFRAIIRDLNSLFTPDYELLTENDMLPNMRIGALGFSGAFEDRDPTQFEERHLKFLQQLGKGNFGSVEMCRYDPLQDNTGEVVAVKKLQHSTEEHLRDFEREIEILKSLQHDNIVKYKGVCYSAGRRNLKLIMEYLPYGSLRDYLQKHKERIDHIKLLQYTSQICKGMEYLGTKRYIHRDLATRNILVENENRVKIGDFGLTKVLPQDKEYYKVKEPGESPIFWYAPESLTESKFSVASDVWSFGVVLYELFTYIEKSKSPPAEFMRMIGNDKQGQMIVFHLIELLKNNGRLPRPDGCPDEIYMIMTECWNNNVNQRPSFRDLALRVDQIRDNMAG

[9] = Cytotoxicity in C57BL/6 mouse splenocytes assessed as reduction of cell viability at 90 uM after 48 hrs by MTT assay; assay type: cell-based; details: splenocyte
[10] = system: Mus musculus; assay: Immunosuppressive activity in delayed-type hypersensitivity BALB/C mouse model assessed as inhibition of sheep RBC-induced foot-pad swelling at 50 mg/kg, po qd for 5 days measured after 24 hrs last post dose; assay type: functional, organism-based; design: dose 50 mg/kg
Summary of the method: (§6)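 Groups of five female BALB/c mice, 8-9 weeks old, primed iv with 5×10^6 SRBC in PBS. Compound in olive oil given orally daily for 5 days, from priming to challenge. Day 4: 3-4×10^8 SRBC into right hind footpad, PBS into left. Swelling difference read 24 h later; inhibition taken against untreated controls. Mean ± SEM, Dunnett test.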

[11] = system: Mus musculus; assay: Immunosuppressive activity in delayed-type hypersensitivity po dosed BALB/C mouse model assessed as inhibition of sheep RBC-induced foot-pad swelling administered qd for 5 days measured after 24 hrs last post dose; assay type: functional, organism-based; summary of the method: as §6
[12] = system: Mus musculus; assay: Acute toxicity in BALB/C mouse at 50 to 120 mg/kg, po qd for 5 days; assay type: organism-based; design: dose 50-120 mg/kg, route oral; details: in vivo, 120 h
Summary of the method: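 Female BALB/C mice, 8-9 weeks old, groups of five. Dosed orally once daily for 5 days in olive oil, from priming to challenge, within a DTH study: primed iv with 5×10^6 SRBC, footpad challenge with SRBC on day 4. Acute toxicity judged by observation against untreated control mice over the 5-day treatment.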

[13] = Inhibition of recombinant ERK after 1 hr; summary of the method: as §5
[14] = molecular target: Homeodomain-interacting protein kinase 1 (Homo sapiens, UniProt Q86Z02); assay: Inhibition of recombinant HIPK1 after 1 hr; summary of the method: as §5
[15] = molecular target: T2, Aurora kinase A (Homo sapiens, UniProt O14965); assay: Inhibition of recombinant aurora A after 1 hr; summary of the method: as §5
T2 sequence (O14965 whole entry): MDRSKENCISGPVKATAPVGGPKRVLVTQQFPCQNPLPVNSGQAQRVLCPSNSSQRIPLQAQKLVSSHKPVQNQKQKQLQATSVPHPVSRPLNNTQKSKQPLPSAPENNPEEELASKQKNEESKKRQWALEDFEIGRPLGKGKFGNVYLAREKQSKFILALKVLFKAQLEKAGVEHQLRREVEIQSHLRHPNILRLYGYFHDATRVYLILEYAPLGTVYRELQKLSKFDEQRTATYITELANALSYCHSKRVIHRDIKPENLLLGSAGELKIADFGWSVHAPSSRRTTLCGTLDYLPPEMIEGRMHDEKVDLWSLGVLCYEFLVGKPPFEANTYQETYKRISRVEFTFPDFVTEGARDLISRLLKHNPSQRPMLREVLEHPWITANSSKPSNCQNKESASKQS

[16] = molecular target: Serine/threonine-protein kinase pim-1 (Homo sapiens, UniProt P11309); assay: Inhibition of recombinant Pim1 after 1 hr; summary of the method: as §5
Sequence of Serine/threonine-protein kinase pim-1 (P11309 whole entry): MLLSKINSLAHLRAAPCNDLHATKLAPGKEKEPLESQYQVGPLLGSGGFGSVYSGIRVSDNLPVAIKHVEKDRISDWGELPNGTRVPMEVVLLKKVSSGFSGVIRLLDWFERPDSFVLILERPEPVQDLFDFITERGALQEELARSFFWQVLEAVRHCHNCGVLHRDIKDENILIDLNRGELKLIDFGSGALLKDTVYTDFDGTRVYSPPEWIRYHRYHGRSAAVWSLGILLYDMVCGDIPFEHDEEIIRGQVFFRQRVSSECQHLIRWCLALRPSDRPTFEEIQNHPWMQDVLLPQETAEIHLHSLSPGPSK

[17] = molecular target: Tyrosine-protein kinase ABL1 (Homo sapiens, UniProt P00519); assay: Inhibition of recombinant c-Abl after 1 hr; summary of the method: as §5
Sequence of Tyrosine-protein kinase ABL1 (P00519 whole entry): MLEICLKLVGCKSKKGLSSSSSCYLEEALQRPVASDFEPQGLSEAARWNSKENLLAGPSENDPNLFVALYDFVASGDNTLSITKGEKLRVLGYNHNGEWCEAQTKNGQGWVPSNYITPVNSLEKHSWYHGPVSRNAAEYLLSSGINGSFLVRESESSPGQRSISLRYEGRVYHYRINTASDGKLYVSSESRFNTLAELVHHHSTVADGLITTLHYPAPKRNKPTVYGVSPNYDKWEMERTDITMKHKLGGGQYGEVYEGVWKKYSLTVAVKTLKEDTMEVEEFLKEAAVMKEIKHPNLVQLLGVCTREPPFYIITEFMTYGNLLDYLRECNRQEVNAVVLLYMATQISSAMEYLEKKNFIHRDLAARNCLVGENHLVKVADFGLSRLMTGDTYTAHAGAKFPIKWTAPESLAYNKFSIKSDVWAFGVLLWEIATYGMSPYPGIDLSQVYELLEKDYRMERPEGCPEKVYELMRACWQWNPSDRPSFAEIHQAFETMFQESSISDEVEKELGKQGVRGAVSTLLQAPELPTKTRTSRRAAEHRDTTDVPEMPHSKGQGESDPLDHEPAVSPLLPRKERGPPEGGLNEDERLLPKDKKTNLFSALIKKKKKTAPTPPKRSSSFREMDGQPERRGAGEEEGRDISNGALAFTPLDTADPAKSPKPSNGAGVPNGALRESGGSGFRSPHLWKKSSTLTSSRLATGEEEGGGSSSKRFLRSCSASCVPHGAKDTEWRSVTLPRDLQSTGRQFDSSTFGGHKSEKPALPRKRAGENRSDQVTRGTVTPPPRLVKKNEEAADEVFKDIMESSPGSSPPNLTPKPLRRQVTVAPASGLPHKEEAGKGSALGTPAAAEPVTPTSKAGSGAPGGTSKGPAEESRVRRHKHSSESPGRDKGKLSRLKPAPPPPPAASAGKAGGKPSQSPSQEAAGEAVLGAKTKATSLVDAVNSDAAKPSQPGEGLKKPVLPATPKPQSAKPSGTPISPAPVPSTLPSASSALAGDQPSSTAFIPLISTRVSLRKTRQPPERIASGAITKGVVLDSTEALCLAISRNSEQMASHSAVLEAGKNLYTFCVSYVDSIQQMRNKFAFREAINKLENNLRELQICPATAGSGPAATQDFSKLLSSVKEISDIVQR

[18] = molecular target: Vascular endothelial growth factor receptor 2 (Homo sapiens, UniProt P35968); assay: Inhibition of recombinant KDR after 1 hr; summary of the method: as §5
Sequence of Vascular endothelial growth factor receptor 2 (P35968 whole entry): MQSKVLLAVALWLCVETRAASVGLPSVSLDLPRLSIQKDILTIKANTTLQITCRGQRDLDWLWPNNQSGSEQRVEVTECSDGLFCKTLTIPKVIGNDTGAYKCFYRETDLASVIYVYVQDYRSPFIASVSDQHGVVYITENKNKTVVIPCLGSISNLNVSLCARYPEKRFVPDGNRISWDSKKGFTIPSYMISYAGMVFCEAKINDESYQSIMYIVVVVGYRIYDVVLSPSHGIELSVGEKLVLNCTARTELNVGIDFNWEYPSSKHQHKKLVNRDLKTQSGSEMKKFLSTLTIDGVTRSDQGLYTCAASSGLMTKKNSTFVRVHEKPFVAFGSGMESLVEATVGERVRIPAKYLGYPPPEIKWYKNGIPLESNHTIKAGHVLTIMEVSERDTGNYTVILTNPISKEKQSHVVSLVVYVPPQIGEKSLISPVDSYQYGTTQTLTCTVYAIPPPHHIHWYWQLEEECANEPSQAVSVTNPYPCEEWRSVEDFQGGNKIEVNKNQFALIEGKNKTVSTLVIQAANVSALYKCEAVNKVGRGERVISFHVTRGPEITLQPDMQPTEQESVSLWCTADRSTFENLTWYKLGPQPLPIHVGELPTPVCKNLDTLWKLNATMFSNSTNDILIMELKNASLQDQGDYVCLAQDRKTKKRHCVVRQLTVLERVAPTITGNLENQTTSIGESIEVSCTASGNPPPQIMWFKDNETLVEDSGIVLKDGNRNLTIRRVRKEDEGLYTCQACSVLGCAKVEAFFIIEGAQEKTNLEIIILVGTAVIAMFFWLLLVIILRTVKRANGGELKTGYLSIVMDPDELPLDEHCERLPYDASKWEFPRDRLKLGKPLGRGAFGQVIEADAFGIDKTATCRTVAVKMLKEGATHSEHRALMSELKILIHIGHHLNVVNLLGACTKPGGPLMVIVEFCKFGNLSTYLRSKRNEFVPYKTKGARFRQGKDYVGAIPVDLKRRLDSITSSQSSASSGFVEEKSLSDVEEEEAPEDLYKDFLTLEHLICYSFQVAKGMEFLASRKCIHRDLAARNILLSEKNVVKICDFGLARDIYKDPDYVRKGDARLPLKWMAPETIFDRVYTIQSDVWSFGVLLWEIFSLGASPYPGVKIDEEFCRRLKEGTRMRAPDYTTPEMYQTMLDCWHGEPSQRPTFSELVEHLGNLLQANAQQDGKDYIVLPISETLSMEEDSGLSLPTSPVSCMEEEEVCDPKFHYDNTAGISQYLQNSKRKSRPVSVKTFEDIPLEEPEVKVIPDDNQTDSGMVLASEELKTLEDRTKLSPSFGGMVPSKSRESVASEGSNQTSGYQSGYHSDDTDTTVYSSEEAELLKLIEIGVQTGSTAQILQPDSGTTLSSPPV

[19] = molecular target: Tyrosine-protein kinase Yes (Homo sapiens, UniProt P07947); assay: Inhibition of recombinant YES after 1 hr; summary of the method: as §5
[20] = molecular target: High affinity nerve growth factor receptor (Homo sapiens, UniProt P04629); assay: Inhibition of recombinant TrkA after 1 hr; summary of the method: as §5
Sequence of High affinity nerve growth factor receptor (P04629 whole entry): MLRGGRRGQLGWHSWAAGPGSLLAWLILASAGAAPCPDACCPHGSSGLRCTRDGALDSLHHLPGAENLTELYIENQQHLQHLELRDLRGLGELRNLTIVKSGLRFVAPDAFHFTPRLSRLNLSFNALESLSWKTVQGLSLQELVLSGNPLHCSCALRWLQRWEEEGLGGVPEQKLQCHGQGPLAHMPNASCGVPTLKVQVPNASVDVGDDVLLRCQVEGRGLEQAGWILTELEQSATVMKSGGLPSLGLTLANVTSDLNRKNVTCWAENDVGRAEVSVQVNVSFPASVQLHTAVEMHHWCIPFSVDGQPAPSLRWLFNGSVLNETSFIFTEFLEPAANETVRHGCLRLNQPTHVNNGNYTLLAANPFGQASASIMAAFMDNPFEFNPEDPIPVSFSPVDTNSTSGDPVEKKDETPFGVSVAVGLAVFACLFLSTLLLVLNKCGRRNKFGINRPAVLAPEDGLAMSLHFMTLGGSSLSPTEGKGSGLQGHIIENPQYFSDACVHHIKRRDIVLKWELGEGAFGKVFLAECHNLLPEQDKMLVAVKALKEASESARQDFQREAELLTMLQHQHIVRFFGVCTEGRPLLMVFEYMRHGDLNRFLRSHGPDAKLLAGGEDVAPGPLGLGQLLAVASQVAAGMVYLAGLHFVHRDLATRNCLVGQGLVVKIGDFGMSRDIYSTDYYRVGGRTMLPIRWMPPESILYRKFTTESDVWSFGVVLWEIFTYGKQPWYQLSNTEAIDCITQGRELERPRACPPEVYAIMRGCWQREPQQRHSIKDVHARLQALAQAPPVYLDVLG

[21] = system: Mus musculus; assay: Immunosuppressive activity in delayed-type hypersensitivity BALB/C mouse model assessed as inhibition of sheep RBC-induced foot-pad swelling at 50 to 120 mg/kg, po qd for 5 days measured after 24 hrs last post dose; assay type: functional; details: dose mg/kg 50-120; summary of the method: as §6

O=C(CCc1cn(Cc2ccc(Cl)cc2)c2ccccc12)Nc1ccnc2ccccc12
inhibition at 90 µM [1]: 37% | inhibition at 30 µM [2]: 20%

N#Cc1ccc(NC(=O)CCc2cn(Cc3ccc(Cl)cc3)c3ccccc23)cc1
inhibition at 90 µM [1]: 78% | inhibition at 30 µM [2]: 30%

O=C(CCc1cn(Cc2ccc(Cl)cc2)c2ccccc12)Nc1ccc2ncccc2c1
inhibition at 90 µM [1]: 86% | inhibition [3]: inactive

O=C(CCc1cn(Cc2ccc(Cl)cc2)c2ccccc12)Nc1ccc(C(F)(F)F)cc1
inhibition at 90 µM [1]: 18%

O=C(CCc1cn(Cc2ccc(Cl)cc2)c2ccccc12)Nc1cccnc1
inhibition at 90 µM [1]: 40% | inhibition at 30 µM [2]: 28%

O=C(CCc1cn(Cc2ccc(Cl)cc2)c2ccccc12)Nc1cccc2ncccc12
inhibition [4]: inactive | inhibition [3]: inactive

O=C(CCc1cn(Cc2ccc(Cl)cc2)c2ccccc12)Nc1ccccc1
inhibition [4]: inactive | inhibition [3]: inactive

O=C(CCc1cn(Cc2ccc(Cl)cc2)c2ccccc12)Nc1cccc2cnccc12
inhibition at 90 µM [1]: 17% | inhibition [3]: inactive

Nc1ccc(NC(=O)CCc2cn(Cc3ccc(Cl)cc3)c3ccccc23)cc1
inhibition [4]: inactive | inhibition [3]: inactive

O=C(CCc1cn(Cc2ccc(Cl)cc2)c2ccccc12)Nc1ccc([N+](=O)[O-])cc1
inhibition at 90 µM [1]: 92% | inhibition at 30 µM [2]: 87% | IC50 [5]: 19.8 µM | inhibition [6]: Dose-dependent effect | IC50 [7]: 34.2 µM | IC50 [8]: 107 µM | Activity [9]: Non-toxic | inhibition [10]: Active | inhibition [11]: Dose-dependent effect | Activity [12]: Non-toxic | IC50 [13]: > 100 µM | IC50 [14]: > 100 µM | IC50 [15]: > 100 µM | IC50 [16]: > 100 µM | IC50 [17]: > 100 µM | IC50 [18]: 33.2 µM | IC50 [19]: 38.1 µM | IC50 [20]: > 100 µM

O=C(CCc1cn(Cc2ccc(Cl)cc2)c2ccccc12)Nc1ccncc1
inhibition at 90 µM [1]: 87% | inhibition at 30 µM [2]: 19% | IC50 [5]: 17 µM | IC50 [7]: 52 µM | IC50 [8]: 134 µM | inhibition (INH) [21]: 69% | IC50 [13]: > 100 µM | IC50 [14]: > 100 µM | IC50 [15]: > 100 µM | IC50 [16]: > 100 µM | IC50 [17]: > 100 µM | IC50 [18]: 26 µM | IC50 [19]: 30 µM | IC50 [20]: > 100 µM

O=C(CCc1cn(Cc2ccc(Cl)cc2)c2ccccc12)Nc1ccccn1
inhibition at 90 µM [1]: 26% | inhibition [3]: inactive
